Converted amounts (≈) assume the structure as drawn.
How the values were obtained:
[1] = system: Mycobacterium tuberculosis; assay: Antimycobacterial activity against Mycobacterium tuberculosis H37Rv ATCC 27294 after 5 days by microplate alamar blue assay; format: functional; details: H37Rv ATCC 27294, 120 h
Method in brief: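 MTB H37Rv (ATCC 27294) in 7H9GC broth, 2-fold serial dilutions from 50 to 0.78 µg/mL. Controls were medium only, inoculum only, and inoculum with 3-5% DMSO. Incubated at 37°C for 5 days. Then 1:1 10× Alamar Blue/10% Tween 80 was added and plates read after a further 24 h at 37°C. Blue scored as no growth, pink as growth.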

RAW264.7 = assay: Cytotoxicity against mouse RAW264.7 cells assessed as inhibition of cell viability after 72 hrs by Cell Titer 96 non-radioactive cell proliferation assay; format: cell-based; details: RAW264.7, 72 h
Method in brief: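 MTT-type Cell Titer 96 non-radioactive proliferation assay on mouse macrophage RAW264.7 cells. Viability was read after 72 h of exposure. IC50 values are given as approximate.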

[2] = Cytotoxicity against mouse RAW264.7 cells assessed as inhibition of cell viability at 50 ug/ml after 72 hrs by Cell Titer 96 non-radioactive cell proliferation assay; format: cell-based
Method in brief: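 Mouse macrophage RAW264.7 cells exposed to compound at 50 µg/mL for 72 h. Viability was then measured by the MTT-type Cell Titer 96 non-radioactive proliferation assay.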

[3] = Selectivity index, ratio of IC50 for mouse RAW264.7 cells to MIC for Mycobacterium tuberculosis H37Rv ATCC 27294; format: toxicity; details: read-out: Selectivity Index

Row | SMILES | MIC99 [1] [mg/L] | IC50 (RAW264.7) [mg/L] | inhibition at 72 h, 50 ug/ml [2] [%] | selectivity ratio [3]
1 | NNC(=O)c1ccncc1 [ISONIAZID] | 0.1 (≈ 0.729 µM) |  |  | 
2 | O=C(O)c1cccc(C(=O)N2CCN(c3nc4ccccc4c4ccccc34)CC2)n1 | 3.13 (≈ 7.59 µM) | 94.3 (≈ 229 µM) | 26.5 | 30.2
3 | CC(C)(C)c1ccc(S(=O)(=O)N2CCN(c3nc4ccccc4c4ccccc34)CC2)cc1 | 1.56 (≈ 3.39 µM) | 86.4 (≈ 188 µM) | 28.9 | 55.4
4 | O=S(=O)(c1ccc(F)cc1)N1CCN(c2nc3ccccc3c3ccccc23)CC1 | 6.25 (≈ 14.8 µM) | 76.3 (≈ 181 µM) | 32.8 | 12.2
5 | Nc1ccc(C(=O)N2CCN(c3nc4ccccc4c4ccccc34)CC2)cc1 | 50 (≈ 131 µM) |  |  | 
6 | O=C(c1ccco1)N1CCN(c2nc3ccccc3c3ccccc23)CC1 | 25 (≈ 69.9 µM) |  |  | 
7 | Nc1ccccc1C(=O)N1CCN(c2nc3ccccc3c3ccccc23)CC1 | > 50 |  |  | 
8 | O=C(c1ccccc1)N1CCN(c2nc3ccccc3c3ccccc23)CC1 | 3.13 (≈ 8.52 µM) | 113 (≈ 307 µM) | 22.2 | 36.1
9 | O=C(c1cccnc1)N1CCN(c2nc3ccccc3c3ccccc23)CC1 | 6.25 (≈ 17 µM) | 130 (≈ 354 µM) | 19.2 | 20.9
10 | CO[C@H]1/C=C/O[C@@]2(C)Oc3c(C)c(O)c4c(O)c(c(/C=N/N5CCN(C)CC5)c(O)c4c3C2=O)NC(=O)/C(C)=C\C=C\[C@H](C)[C@H](O)[C@@H](C)[C@@H](O)[C@@H](C)[C@H](OC(C)=O)[C@@H]1C [RIFAMPIN] | 0.2 (≈ 0.243 µM) |  |  | 
11 | Cc1cc(C)c(S(=O)(=O)N2CCN(c3nc4ccccc4c4ccccc34)CC2)c(C)c1 | 12.5 (≈ 28.1 µM) | 94.3 (≈ 212 µM) | 26.5 | 7.54
12 | CS(=O)(=O)N1CCN(c2nc3ccccc3c3ccccc23)CC1 | 25 (≈ 73.2 µM) |  |  | 
13 | O=S(=O)(c1ccc(C(F)(F)F)cc1)N1CCN(c2nc3ccccc3c3ccccc23)CC1 | 25 (≈ 53 µM) |  |  | 
14 | NC(=O)c1cnccn1 [PYRAZINAMIDE] | 6.25 (≈ 50.8 µM) |  |  | 
15 | O=S(=O)(c1ccccc1)N1CCN(c2nc3ccccc3c3ccccc23)CC1 | 6.25 (≈ 15.5 µM) | 81.4 (≈ 202 µM) | 30.7 | 13
16 | O=C(c1cccs1)N1CCN(c2nc3ccccc3c3ccccc23)CC1 | 50 (≈ 134 µM) |  |  | 
17 | O=C(c1ccc([N+](=O)[O-])cc1)N1CCN(c2nc3ccccc3c3ccccc23)CC1 | 50 (≈ 121 µM) |  |  | 
18 | O=S(=O)(c1ccc(Br)cc1)N1CCN(c2nc3ccccc3c3ccccc23)CC1 | 3.13 (≈ 6.49 µM) | 88.8 (≈ 184 µM) | 28.2 | 28.4

Row | SMILES | MIC99 [1] [mg/L] | IC50 (RAW264.7) [mg/L] | inhibition at 72 h, 50 ug/ml [2] [%] | selectivity ratio [3]
19 | COc1ccc(S(=O)(=O)N2CCN(c3nc4ccccc4c4ccccc34)CC2)cc1 | 6.25 (≈ 14.4 µM) | 94.3 (≈ 217 µM) | 26.5 | 15.1
20 | O=C(Cc1cccc2ccccc12)N1CCN(c2nc3ccccc3c3ccccc23)CC1 | > 50 |  |  | 
21 | O=S(=O)(c1ccc(Br)s1)N1CCN(c2nc3ccccc3c3ccccc23)CC1 | 3.13 (≈ 6.41 µM) | 59.3 (≈ 121 µM) | 42.2 | 
22 | O=C(CCCc1c[nH]c2ccccc12)N1CCN(c2nc3ccccc3c3ccccc23)CC1 | 1.56 (≈ 3.48 µM) | 73.3 (≈ 163 µM) | 34.1 | 47
23 | N#CCC(=O)N1CCN(c2nc3ccccc3c3ccccc23)CC1 | 25 (≈ 75.7 µM) |  |  | 
24 | Cc1ccc(S(=O)(=O)N2CCN(c3nc4ccccc4c4ccccc34)CC2)cc1 | > 50 |  |  | 
25 | O=C(CCc1c[nH]c2ccccc12)N1CCN(c2nc3ccccc3c3ccccc23)CC1 | 6.25 (≈ 14.4 µM) | 72.2 (≈ 166 µM) | 34.6 | 11.5
26 | O=[N+]([O-])c1ccc(S(=O)(=O)N2CCN(c3nc4ccccc4c4ccccc34)CC2)cc1 | 50 (≈ 111 µM) |  |  | 
27 | O=C(/C=C/c1ccccc1)N1CCN(c2nc3ccccc3c3ccccc23)CC1 | 12.5 (≈ 31.8 µM) | 113 (≈ 287 µM) | 22.1 | 9.04
28 | Cc1cc(S(=O)(=O)N2CCN(c3nc4ccccc4c4ccccc34)CC2)c(C)cc1Cl | 6.25 (≈ 13.4 µM) | 72.2 (≈ 155 µM) | 34.6 | 11.5
29 | O=C(c1ccncc1)N1CCN(c2nc3ccccc3c3ccccc23)CC1 | 1.56 (≈ 4.23 µM) | 89.6 (≈ 243 µM) | 27.9 | 57.4
30 | O=C(c1ccccn1)N1CCN(c2nc3ccccc3c3ccccc23)CC1 | 3.13 (≈ 8.5 µM) | 59.3 (≈ 161 µM) | 42.2 | 19
31 | CC(=O)c1ccc(S(=O)(=O)N2CCN(c3nc4ccccc4c4ccccc34)CC2)cc1 | 25 (≈ 56.1 µM) |  |  | 
32 | O=C(Cc1c[nH]c2ccccc12)N1CCN(c2nc3ccccc3c3ccccc23)CC1 | 25 (≈ 59.5 µM) |  |  | 
33 | O=C(c1ccc(Cl)cc1)N1CCN(c2nc3ccccc3c3ccccc23)CC1 | 12.5 (≈ 31.1 µM) | 94.3 (≈ 235 µM) | 26.5 | 7.54
34 | O=C(c1cccc([N+](=O)[O-])c1)N1CCN(c2nc3ccccc3c3ccccc23)CC1 | 3.13 (≈ 7.59 µM) | 72.2 (≈ 175 µM) | 34.6 | 23.1
35 | O=C(c1cc([N+](=O)[O-])cc([N+](=O)[O-])c1)N1CCN(c2nc3ccccc3c3ccccc23)CC1 | 25 (≈ 54.7 µM) |  |  | 
36 | O=S(=O)(c1ccc(Cl)cc1)N1CCN(c2nc3ccccc3c3ccccc23)CC1 | 3.13 (≈ 7.15 µM) | 120 (≈ 273 µM) | 20.9 | 38.3

From ChEMBL document CHEMBL4000144, “Novel amide and sulphonamide derivatives of 6-(piperazin-1-yl)phenanthridine as potent Mycobacterium tuberculosis H37Rv inhibitors” (Eur J Med Chem, 2015)
